The entries come from a sample that favours hits as a whole.
Fibroblast inh – antiproliferative effect on LL 47 fibroblasts – human, LL 47 cells, CellTiter-Glo luminescence, primary screen. LL 47 human lung fibroblast viability, ATP luminescence; active compounds read low. viability, % at 10 µM. 85,000 tested, 1.1% active. AID 719, 2007;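 active means viability at or below 50% in the single dose screen; inactive means viability above 50%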;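 further: compound exposure lasted 72 h before the ATP readout; 100% = median luminescence of untreated cell-only wells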
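Material: Human LL 47 lung fibroblast cells | Input: 1,150 cells/well | Buffer or medium: IMEM plus 15% FBS | Compound dosing: 0.1% DMSO in all compound wells | Times: Overnight cell rest, 72 h compound treatment at 37 °C | Signal: CellTiter-Glo luminescence measuring cellular ATP | Measure: % viability versus median cells-only luminescence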
bCat KO growth – primary screen for growth suppressors in beta-catenin knockout HCT116 cells (colon tumor, human); viability, % at 10 µM; 140,000 tested, 1.5% active; HCT116 beta-catenin knockout viability, CellTiter-Glo, 60 h; active compounds read low;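 active means viability at or under a set limit, the compound median less 4 SD, cut at about 6% in these data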;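 further: 0% = Hyamine 1622 control at 20 µM and 100% = untreated cell control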
HUVEC prolif 384 – inhibitors of HUVEC proliferation, primary screen, cell-based, 384-well | CellTiter-Glo luminescence, 72 h; active compounds read low | viability, % at 10 µM (by protocol) | AID 648, 2007 | 86,000 tested, 1.1% active;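 active means viability at or below 30%; inactive means viability above 30%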;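 further: 100% = median luminescence of DMSO-only cell control wells on each plate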
H69AR inhibit – proliferation blockers of H69AR lung cancer cells, primary screen, cell-based, human, 86K library; 85,000 tested, 6% active; viability, % at 10 µM; H69AR lung tumor viability, ATP luminescence, 72 h; active compounds read low;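 active means viability at or below 40%; inactive means viability above 40%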;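 further: multidrug resistant small cell line overexpressing MRP-1 efflux transporter; 100% = mean luminescence of untreated control wells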
PTEN del growth – growth suppression of PTEN-null HCT116, primary screen, cell-based, CellTiter-Glo; HCT116 PTEN-null viability, 60 h; active compounds read low; viability, % at 10 µM; 140,000 tested, 1.2% active;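 active means viability at or below a set limit, 4 SD under the median of all tested compounds, cut at about 3.7% in these data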;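 further: PTEN knockout HCT116 line with beta catenin targeted HCT116 as companion control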
Starred values were filed as active, the others as inactive; · = no result given.

SMILES	Fibroblast inh	bCat KO growth	HUVEC prolif 384	H69AR inhibit	PTEN del growth
c1ccc(-c2nc3cc4ccccc4cc3[nH]2)nc1	52	40	55	16*	40
Cc1ccc2c(c1)N(C(=O)CCC(=O)O)CCO2	·	89	·	·	100
COc1ccc(C(=O)O/N=C/c2c(C(F)(F)F)nn(C)c2SCc2ccccc2Cl)cc1	·	4.2*	·	·	13
CC1CCCCN1S(=O)(=O)c1ccc(C(=O)Nc2sccc2C(N)=O)cc1 (configuration not stated)	94	55	79	75	80
COc1ccc(O)c(-c2cc(-c3cccs3)[nH]n2)c1	77	41	72	64	61
CCCOC(=O)c1ccc(Oc2cn[nH]c2-c2ccc(OCC)cc2O)cc1	96	55	9.5*	2.7*	54
COc1ccc(OC)c(NC(=O)COC(=O)/C=C/c2ccc(Cl)cc2)c1	·	95	·	·	98
CCC(CC)C1C(C#N)=C(N)Oc2n[nH]c(C)c21 (configuration not stated)	80	54	67	13*	75
CCCCNS(=O)(=O)c1ccc2nc(-c3cccnc3)cc(C(=O)NC(C)C)c2c1	·	68	·	·	69
Cc1cccc(N2CCN(C(=O)Cn3sc4nc(C)cc(C)c4c3=O)CC2C)c1 (configuration not stated)	23*	1.6*	68	0.0*	1.4*
CCOc1cc(NC(=O)c2ccco2)c(OCC)cc1NC(=O)COc1ccccc1C	57	·	62	20*	·
CCOC(=O)c1nnc(-c2ccccc2)nc1Sc1ccccc1Cl	87	85	62	0.6*	82
S=C(c1ccc(-c2ccccc2Cl)o1)N1CCCCC1	·	98	·	·	107
Cc1cc(C)c2c(=O)n(CC(=O)N3CCC(Cc4ccccc4)CC3)sc2n1	65	1.4*	90	4.8*	9
C#CC(=O)N(c1ccc(OC)c(OC)c1)C(C(=O)NC1CCCC1)c1cccs1 (configuration not stated)	·	1.3*	·	·	1.7*
O=C1C(Cl)=C(NCCCO)C(=O)c2ccccc21	104	11	96	7.4*	11
COc1ccc(C)cc1NS(=O)(=O)c1ccc(NS(=O)(=O)c2ccc(NC(C)=O)cc2)cc1	98	98	93	94	98
CC1(C)Cc2nc3oc4c(=O)n(CC(=O)Nc5ccccc5)cnc4c3cc2CO1	·	88	·	·	90
O=C(Nc1nccs1)c1cc2c(s1)-c1ccccc1OC2	·	25	·	·	17
Cc1ccc(C(=O)NCCc2nnc(SCC(=O)Nc3nc(-c4ccccc4)cs3)n2C)cc1	58	1.0*	75	43	0.8*
COc1ccc(Nc2nc(Nc3ccc(OC)cc3)nc(SC3=NCCS3)n2)cc1	98	24	73	95	9
O=C(Oc1ccccc1/C=C\C(=O)c1cc2ccccc2o1)c1ccccc1	·	2.3*	·	·	2.4*
O=C(NNC(=O)c1cccnc1SCc1cccc([N+](=O)[O-])c1)c1ccccn1	·	6.0*	·	·	10
CCC(C)(C)NC(=O)c1cc([N+](=O)[O-])ccc1N1CCOCC1	·	96	·	·	90
COc1cccc(-c2nnc3n2N=C(C(C)(C)C)CS3)c1	52	5.5*	36	98	4
SMILES	Fibroblast inh	bCat KO growth	HUVEC prolif 384	H69AR inhibit	PTEN del growth
O=C(c1cccc(Cl)c1)c1nn(-c2ccccc2)c(=O)cc1C(F)(F)F	·	2.5*	·	·	1.1*
CCCCC(=O)Nc1ccc(Cl)cn1	103	97	109	106	92
CCN(CC)C(=O)C1CCCN(c2ccc([N+](=O)[O-])cc2/C=N/NC(=O)c2cccc(O)c2)C1 (configuration not stated)	·	56	·	·	51
CCN1C(=O)C2C(C1=O)N1C(c3cccs3)C3C(=O)N(CC)C(=O)C3N1C2c1cccs1 (configuration not stated)	·	103	·	·	93
CCCCCCCCCn1c2c(c(=N)c3c1CCC3)CCC2	28*	1.9*	3.9*	8.6*	1.6*
CCN(c1ccc(C)c(C)c1)S(=O)(=O)c1c(C)[nH]c(=O)[nH]c1=O	94	97	92	89	98
O=C(O)C(=O)Cc1c[nH]c2ccccc12	·	85	·	·	89
NC(=NCCc1ccccc1)NS(=O)(=O)c1ccccc1	·	96	·	·	97
COc1ccc(CCn2c(SCC(=O)Nc3cc(C)on3)nc3ccccc3c2=O)cc1OC	103	75	68	33*	71
CC(C)CCn1c(Sc2nc3ccccc3o2)nc2c1c(=O)[nH]c(=O)n2C	·	5.4*	·	·	3.4*
Cc1ccc(-c2noc(CSc3nnc(Cc4ccccc4)n3-c3cccc(C)c3)n2)cc1	104	66	89	20*	66
CCOc1cc(/C=N/NC(N)=O)cc(Br)c1OCC(=O)Nc1ccccc1C	·	78	·	·	79
CCOC(=O)CSc1nc2ccccc2c(=O)n1CCC(=O)NCCc1ccc(OC)c(OC)c1	104	3.2*	93	95	3.2*
Cc1sc(NC(=O)c2sc3nc4c(C)cccc4cc3c2N)c(C#N)c1C	·	3.6*	·	·	9
Cc1cc(C)c(NC(=O)CSc2nc3ccc(NC(=O)CSc4nnnn4Cc4ccccc4)cc3s2)c(C)c1	83	·	84	14*	·
Cc1nn(-c2ccc(F)cc2)c(Cl)c1/C=C1\C(=O)Nc2ccccc21	·	19	·	·	21
CN1CCN(c2ccc(S(=O)(=O)N3CCCCC3)cc2NC(=O)c2ccc(C#N)cc2)CC1	·	88	·	·	88
CCN(CC)c1ccc(NC(=O)C2=CCN(S(=O)(=O)c3ccc(F)cc3)CC2)c(C)c1	·	78	·	·	70
O=C1CCCC(=O)C1=C1SCCCS1	·	88	·	·	98
CC(=O)NC(Cc1c[nH]c2ccccc12)C(=O)OCC(=O)Nc1ccc2c(c1)OCO2 (configuration not stated)	93	83	83	13*	86
COC(=O)CSc1nc2ccc(NC(=O)CSc3nnnn3Cc3ccccc3)cc2s1	31*	102	56	90	95
O=S(=O)(c1ccc2c(c1)nc(COc1ccc(Cl)cc1)n2CC1CCCO1)N1CCOCC1 (configuration not stated)	5.7*	18	67	5.8*	20
Cc1cc(N2CCN(C(=O)OC(C)(C)C)CC2)n2ncnc2n1	99	96	105	87	93
O=C(CSc1nnnn1-c1ccc2c(c1)OCO2)NCc1ccccc1	82	35	56	19*	34
COc1ccc(CCNC(=O)C2CCN(Cc3nc(-c4ccc(Cl)cc4)oc3C)CC2)cc1OC	100	·	84	101	·
CCc1ccc(-c2nc(CN3CCC(C(=O)NCCN(CC)c4ccccc4)CC3)c(C)o2)cc1	17*	1.9*	2.3*	1.6*	1.7*
CC(=Nc1cccc(C)c1)c1sc2ccccc2c1O	109	84	86	44	87
Cc1ccc(C)c(N2CCN(c3nc4ccccc4c(=O)n3Cc3ccccc3)CC2)c1	87	48	100	81	47
